In the array DNA melting data of Ke et al. (doi:10.1101/2024.01.08.574731):

How the values were obtained:
[1] = folding enthalpy; higher = less favourable; fluorescence melt of hairpins on a sequencing array, two-state fit; conditions: sodium 0.088 M
Procedure, shortened: (§1)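 Melting temperature and folding enthalpy were derived from bootstrapped two-state fits. The fitted temperatures were raised by 9.35 °C to agree with UV melts, and four replicates were combined by inverse variance. The underlying data were Cy3 fluorescence images of library hairpins, with annealed Cy3 and quencher oligos, on a sequenced MiSeq flow cell in 50 mM Na-HEPES pH 8.0, 25 mM NaCl, taken in 2.5 °C steps up to 60 °C, normalised to pre-quench Cy3 and to control constructs.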

[2] = melting temperature; fluorescence melt of hairpins on a sequencing array, two-state fit, raised by 9.35 °C to match UV melts; conditions: sodium 0.088 M
Procedure, shortened: as §1

Sequence: GGCCCTGGAAACAAGGCC ((((.((....)).))))
- folding enthalpy [1]: -36.7 kcal/mol
- Tm [2]: 48.3 °C

Sequence: GGCCCTTCGAAAGAAGCC (((..(((....))))))
- folding enthalpy [1]: -12.6 kcal/mol
- Tm [2]: 27.3 °C

Sequence: GGCCGCACGAAAGTGGCC (((..(((....))))))
- folding enthalpy [1]: -26.5 kcal/mol
- Tm [2]: 58.9 °C

Sequence: GGCCGCGAAAGCGATGCC ((((((....)))..)))
- folding enthalpy [1]: -25.2 kcal/mol
- Tm [2]: 59.3 °C

Sequence: GGCCGCGAAAGCGTGGCC ((((((....)))..)))
- folding enthalpy [1]: -22.8 kcal/mol
- Tm [2]: 69.2 °C

Sequence: GGCCGCGGAAACACGGCC (((((.(....).)))))
- folding enthalpy [1]: -45.4 kcal/mol
- Tm [2]: 66.1 °C

Sequence: GGCCGGGGAAACCCGACC ((.((((....)))).))
- folding enthalpy [1]: -34.5 kcal/mol
- Tm [2]: 57.2 °C

Sequence: GGCCGTGCGAAAGCAGCC (((..(((....))))))
- folding enthalpy [1]: -16.3 kcal/mol
- Tm [2]: 46.6 °C

Sequence: GGCCGTGGAAACACGACC ((.((((....)))).))
- folding enthalpy [1]: -36.2 kcal/mol
- Tm [2]: 55 °C

Sequence: GGCCGTGGAAACACGGTC (.(((((....))))).)
- folding enthalpy [1]: -24.3 kcal/mol
- Tm [2]: 65.3 °C

Sequence: GGCCTACCGAAAGGTGCC (((..(((....))))))
- folding enthalpy [1]: -20.7 kcal/mol
- Tm [2]: 46.7 °C

Sequence: GGCCTAGGAAACTGGGTC (.((.((....)).)).)
- folding enthalpy [1]: -28.5 kcal/mol
- Tm [2]: 40.9 °C

Sequence: GGCCTATCGAAAGATGCC (((..(((....))))))
- folding enthalpy [1]: -22.8 kcal/mol
- Tm [2]: 36.1 °C

Sequence: GGCCTCGGAAACGAAGCC (((.(((....))).)))
- folding enthalpy [1]: -30.8 kcal/mol
- Tm [2]: 47.8 °C

Sequence: GGCCTGCCGAAAGGCGCC (((..(((....))))))
- folding enthalpy [1]: -13.7 kcal/mol
- Tm [2]: 49.4 °C

Sequence: GGCCTGCGAAAGCATGCC (((.(((....))).)))
- folding enthalpy [1]: -28.2 kcal/mol
- Tm [2]: 58.4 °C

Sequence: GGCCTGGGAAACTGGGCC ((((..(....)..))))
- folding enthalpy [1]: -38 kcal/mol
- Tm [2]: 54.7 °C

Sequence: GGCCTTCCGAAAGGAGCC (((..(((....))))))
- folding enthalpy [1]: -19.1 kcal/mol
- Tm [2]: 38.9 °C

Sequence: GGCCTTTCGAAAGAAGCC (((..(((....))))))
- folding enthalpy [1]: -29.9 kcal/mol
- Tm [2]: 37.2 °C

Sequence: GGCGAACCGAAAGGTGCC (((..(((....))))))
- folding enthalpy [1]: -28.3 kcal/mol
- Tm [2]: 53.7 °C

Sequence: GGCGAACGAAAGTTGGCC (((.(((....))).)))
- folding enthalpy [1]: -42.5 kcal/mol
- Tm [2]: 59 °C

Sequence: GGCGAAGCGAAAGCTGCC (((..(((....))))))
- folding enthalpy [1]: -17.7 kcal/mol
- Tm [2]: 52.8 °C

Sequence: GGCGAAGGAAACTTCGTC (.(((((....))))).)
- folding enthalpy [1]: -35.7 kcal/mol
- Tm [2]: 53.1 °C

Sequence: GGCGACCGAAAGGTGCC (((.(((....))))))
- folding enthalpy [1]: -20.9 kcal/mol
- Tm [2]: 63.5 °C

Sequence: GGCGACCGAAAGGTGGCC (((.(((....))).)))
- folding enthalpy [1]: -29.2 kcal/mol
- Tm [2]: 67.9 °C

Sequence: GGCGACGAAAGTCTCGCC ((((((....)))..)))
- folding enthalpy [1]: -25.7 kcal/mol
- Tm [2]: 55.2 °C

Sequence: GGCGACGGAAACACCGCC ((((..(....)..))))
- folding enthalpy [1]: -29.3 kcal/mol
- Tm [2]: 44.5 °C

Sequence: GGCGAGACGAAAGTCGCC (((..(((....))))))
- folding enthalpy [1]: -13.8 kcal/mol
- Tm [2]: 59.4 °C

Sequence: GGCGAGGGAAACCTTGCC (((.(((....))).)))
- folding enthalpy [1]: -44.4 kcal/mol
- Tm [2]: 58 °C

Sequence: GGCGCAGGAAACTACGCC ((((.((....)).))))
- folding enthalpy [1]: -39 kcal/mol
- Tm [2]: 53.5 °C

Sequence: GGCGCCGAAAGGCACGCC ((((((....)))..)))
- folding enthalpy [1]: -15.7 kcal/mol
- Tm [2]: 63.4 °C

Sequence: GGCGCGGCGAAAGCCGCC (((..(((....))))))
- folding enthalpy [1]: -5.51 kcal/mol
- Tm [2]: 48.6 °C

Sequence: GGCGGAACGAAAGTTGCC (((..(((....))))))
- folding enthalpy [1]: -19.5 kcal/mol
- Tm [2]: 47.6 °C

Sequence: GGCGGACCGAAAGGTGCC (((..(((....))))))
- folding enthalpy [1]: -19.9 kcal/mol
- Tm [2]: 55.1 °C

Sequence: GGCGGAGGAAACCCCACC ((.((.(....).)).))
- folding enthalpy [1]: -20.2 kcal/mol
- Tm [2]: 29.6 °C

Sequence: GGCGGAGGAAACTCCACC ((.((((....)))).))
- folding enthalpy [1]: -33.6 kcal/mol
- Tm [2]: 48.9 °C

Sequence: GGCGGAGGAAACTCCGTC (.(((((....))))).)
- folding enthalpy [1]: -25.7 kcal/mol
- Tm [2]: 61.2 °C

Sequence: GGCGGAGGAAACTCTGCC (((.(((....))).)))
- folding enthalpy [1]: -51.1 kcal/mol
- Tm [2]: 57.1 °C

Sequence: GGCGGAGGAAACTTCGCC ((((.((....)).))))
- folding enthalpy [1]: -49.2 kcal/mol
- Tm [2]: 59 °C

Sequence: GGCGGCACGAAAGTGGCC (((..(((....))))))
- folding enthalpy [1]: -11.6 kcal/mol
- Tm [2]: 52 °C

Sequence: GGCGGCCCGAAAGGGGCC (((..(((....))))))
- folding enthalpy [1]: -7.67 kcal/mol
- Tm [2]: 53.1 °C

Sequence: GGCGGCGAAAGCCCAGCC ((((((....)))..)))
- folding enthalpy [1]: -18.5 kcal/mol
- Tm [2]: 57.8 °C

Sequence: GGCGGGGGAAACCTCGCC ((((.((....)).))))
- folding enthalpy [1]: -32.4 kcal/mol
- Tm [2]: 66.1 °C

Sequence: GGCGGTCGAAAGACGCC (((.(((....))))))
- folding enthalpy [1]: -28.6 kcal/mol
- Tm [2]: 67.3 °C

Sequence: GGCGGTGCGAAAGCAGCC (((..(((....))))))
- folding enthalpy [1]: -14.8 kcal/mol
- Tm [2]: 55.8 °C

Sequence: GGCGGTGGAAACGCTGCC (((.(.(....).).)))
- folding enthalpy [1]: -21.9 kcal/mol
- Tm [2]: 54.6 °C

Sequence: GGCGTACGAAAGTAGCC (((.(((....))))))
- folding enthalpy [1]: -32.6 kcal/mol
- Tm [2]: 65.5 °C

Sequence: GGCGTAGGAAACTGCGTC (.((.((....)).)).)
- folding enthalpy [1]: -19.5 kcal/mol
- Tm [2]: 44.1 °C

Sequence: GGCGTCCGAAAGGAGGCC (((.(((....))).)))
- folding enthalpy [1]: -27 kcal/mol
- Tm [2]: 69.1 °C

Sequence: GGCGTCGAAAGACATGCC ((((((....)))..)))
- folding enthalpy [1]: -23.1 kcal/mol
- Tm [2]: 53 °C

Sequence: GGCGTCGAAAGACCAGCC ((((((....)))..)))
- folding enthalpy [1]: -18.6 kcal/mol
- Tm [2]: 50.9 °C

Sequence: GGCGTCGAAAGACCTGCC ((((((....)))..)))
- folding enthalpy [1]: -18.5 kcal/mol
- Tm [2]: 46.6 °C

Sequence: GGCGTCGAAAGACGTGCC ((((((....)))..)))
- folding enthalpy [1]: -12 kcal/mol
- Tm [2]: 51.1 °C

Sequence: GGCGTCGAAAGACTGGCC ((((((....)))..)))
- folding enthalpy [1]: -34.6 kcal/mol
- Tm [2]: 53.7 °C

Sequence: GGCGTCGGAAACAACGCC (((((.(....).)))))
- folding enthalpy [1]: -40.6 kcal/mol
- Tm [2]: 55.2 °C

Sequence: GGCGTCGGAAACGACGTC (.(((((....))))).)
- folding enthalpy [1]: -23.4 kcal/mol
- Tm [2]: 66.2 °C

Sequence: GGCGTGCCGAAAGGCGCC (((..(((....))))))
- folding enthalpy [1]: -11.5 kcal/mol
- Tm [2]: 59.8 °C

Sequence: GGCGTTCGAAAGAATGCC (((.(((....))).)))
- folding enthalpy [1]: -56.5 kcal/mol
- Tm [2]: 62.8 °C

Sequence: GGCGTTGGAAACAGCGCC ((((.((....)).))))
- folding enthalpy [1]: -52.1 kcal/mol
- Tm [2]: 60.9 °C

Sequence: GGCGTTTCGAAAGAAGCC (((..(((....))))))
- folding enthalpy [1]: -23.8 kcal/mol
- Tm [2]: 42.5 °C

Sequence: GGCTAAGAAATTAGCC ((((((....))))))
- folding enthalpy [1]: -27 kcal/mol
- Tm [2]: 53.8 °C

Sequence: GGCTACCGAAAGGTGGCC (((.(((....))).)))
- folding enthalpy [1]: -35.5 kcal/mol
- Tm [2]: 68.8 °C

Sequence: GGCTACGAAAGTAAAGCC ((((((....)))..)))
- folding enthalpy [1]: -32.5 kcal/mol
- Tm [2]: 50.5 °C

Sequence: GGCTACGAAAGTAGGGCC ((((((....)))..)))
- folding enthalpy [1]: -15.7 kcal/mol
- Tm [2]: 47.1 °C

Sequence: GGCTACGAAAGTATGCC ((((((....))).)))
- folding enthalpy [1]: -37.8 kcal/mol
- Tm [2]: 54.6 °C

Sequence: GGCTAGGGAAACCCAGCC ((((.((....)).))))
- folding enthalpy [1]: -39.4 kcal/mol
- Tm [2]: 52.1 °C

Sequence: GGCTATCCGAAAGGAGCC (((..(((....))))))
- folding enthalpy [1]: -27.3 kcal/mol
- Tm [2]: 47.1 °C

Sequence: GGCTATCGAAAGATCGCC (((.(((....))).)))
- folding enthalpy [1]: -30.8 kcal/mol
- Tm [2]: 50.6 °C
